The subject of series [1] is DU-145. In words: Cytotoxicity against human DU145 cells at 40 uM/well after 68 hrs by alamar blue assay. Format: functional, cell-based. The gist of the method: (§1)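 Cells plated in appropriate medium 24 h before compound. A 10 mM DMSO stock was diluted in EMEM to 160 µM (4×) and added in triplicate to a final 40 µM. Incubated 68 h at 37 °C, then Alamar Blue for 4 h at 37 °C. Fluorescence read at ex 510/em 590 nm. Viability taken relative to DMSO control wells.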
For orientation: Alamar Blue is a resazurin reagent that responds to reducing activity.

The subject of series [2] is LN-229. In words: Cytotoxicity against human LN229 cells at 40 uM/well after 68 hrs by alamar blue assay. It is filed as functional, cell-based. An outline of the steps: as §1
Series [3] concerns the target T1, Zinc finger protein GLI1 (Homo sapiens) (UniProt P08151).
T1 sequence (whole entry): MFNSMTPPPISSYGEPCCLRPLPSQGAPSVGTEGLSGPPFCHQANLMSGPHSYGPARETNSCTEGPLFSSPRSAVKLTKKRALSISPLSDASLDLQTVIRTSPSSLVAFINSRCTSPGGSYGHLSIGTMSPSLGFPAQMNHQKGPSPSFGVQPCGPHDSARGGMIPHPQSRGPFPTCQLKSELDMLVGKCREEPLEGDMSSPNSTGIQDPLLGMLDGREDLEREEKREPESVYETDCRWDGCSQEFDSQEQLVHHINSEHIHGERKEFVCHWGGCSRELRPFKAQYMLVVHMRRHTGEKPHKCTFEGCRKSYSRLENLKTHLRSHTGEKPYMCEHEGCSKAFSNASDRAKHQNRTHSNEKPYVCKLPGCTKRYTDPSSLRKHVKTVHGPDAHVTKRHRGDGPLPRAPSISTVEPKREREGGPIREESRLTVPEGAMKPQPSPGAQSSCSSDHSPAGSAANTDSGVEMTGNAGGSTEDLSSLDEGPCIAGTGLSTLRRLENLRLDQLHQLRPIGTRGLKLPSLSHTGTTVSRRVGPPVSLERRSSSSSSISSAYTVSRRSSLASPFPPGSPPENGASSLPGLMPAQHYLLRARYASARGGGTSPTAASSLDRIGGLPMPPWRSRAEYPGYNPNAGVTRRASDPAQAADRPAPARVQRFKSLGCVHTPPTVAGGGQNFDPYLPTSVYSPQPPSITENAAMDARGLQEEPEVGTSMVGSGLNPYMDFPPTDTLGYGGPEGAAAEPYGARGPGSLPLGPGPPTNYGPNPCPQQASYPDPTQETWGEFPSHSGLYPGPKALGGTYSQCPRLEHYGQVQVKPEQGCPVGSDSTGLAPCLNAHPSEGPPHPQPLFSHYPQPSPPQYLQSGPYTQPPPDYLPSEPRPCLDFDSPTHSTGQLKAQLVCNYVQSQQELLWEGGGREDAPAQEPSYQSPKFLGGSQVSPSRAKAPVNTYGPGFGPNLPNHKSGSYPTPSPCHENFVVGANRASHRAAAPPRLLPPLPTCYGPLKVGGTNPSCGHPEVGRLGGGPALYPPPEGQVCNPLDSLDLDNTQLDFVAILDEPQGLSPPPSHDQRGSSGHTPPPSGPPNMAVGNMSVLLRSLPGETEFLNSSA
In words: Inhibition of exogenously transfected human Gli1-mediated transcriptional activity in mouse C3H10T1/2 cells at 40 uM after 24 hrs by luciferase reporter gene assay. To be noted: C3H 10T1/2. Format: cell-based. An outline of the steps: (§2)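 They were replated 18 h later, given compound or DMSO 6 h after plating, and exposed for 24 h at 37 °C, 5% CO2. Lysate was read by dual luciferase as firefly/Renilla, triplicate, DMSO = 0%. IC50 came from curve fitting.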
On the technique in general: A reporter such as luciferase makes a cellular process visible.

For series [4], the system named is BJ. Nature of the series: Cytotoxicity against human TERT-immortalized human BJ cells at 40 uM/well after 68 hrs by alamar blue assay. It is filed as cell-based. An outline of the steps:
as §1

Series [5] concerns Daoy. Nature of the series: Cytotoxicity against human DaOY cells at 40 uM/well after 68 hrs by alamar blue assay. It is filed as functional, cell-based. The gist of the method:
as §1

Series [6] deals with Raji. Nature of the series: Cytotoxicity against human Raji cells at 40 uM/well after 68 hrs by alamar blue assay. Format: functional, cell-based. The gist of the method: as §1
A short description of series [7]: Cytotoxicity against mouse C3H10T1/2 cells. Format: cell-based. The note with it: c3h 10t1/2.
Series [8] has as its system SJRH30. In words: Cytotoxicity against human Rh30 cells at 40 uM/well after 68 hrs by alamar blue assay. Format: functional, cell-based. The gist of the method: as §1
Series [9] relates to HepG2. In words: Cytotoxicity against human HepG2 cells at 40 uM/well after 68 hrs by alamar blue assay. It is filed as functional, cell-based. An outline of the steps:
as §1

In series [10] the target is T1, Zinc finger protein GLI1 (Homo sapiens). Nature of the series: Inhibition of exogenously transfected human Gli1-mediated transcriptional activity in mouse C3H10T1/2 cells at 20 uM after 24 hrs by luciferase reporter gene assay. It is filed as cell-based. To be noted: C3H 10T1/2. The gist of the method: as §2
Series [11] relates to MDA-MB-231. Nature of the series: Cytotoxicity against human MDA-MB-231 cells at 40 uM/well after 68 hrs by alamar blue assay. Format: functional, cell-based. The gist of the method: as §1
Series [12] concerns the target Zinc finger protein GLI2 (Homo sapiens, UniProt P10070). In words: Inhibition of exogenously transfected human Gli2 delta-N-mediated transcriptional activity in mouse C3H10T1/2 cells after 24 hrs by luciferase reporter gene assay. Format: cell-based. To be noted: c3h 10t1/2. The gist of the method: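 C3H10T1/2 reporter assay run as for hGli1, but with an amino-terminal repressor-domain-deleted hGli2 (ΔNhGli2) in place of hGli1, plus GliLuc-BS and pRL-TK via Fugene6. Compound or DMSO was given for 24 h at 37 °C. Read-out was dual luciferase firefly/Renilla in triplicate, with dose-response curve fitting.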

A short description of series [13]: Stability in mouse C3H10T1/2 cells assessed as compound degradation at 40 uM after 24 hrs by LCMS analysis. Format: ADME, cell-based. To be noted: c3h 10t1/2, 24 h.
Series [14] concerns C3H 10T1/2. In words: Inhibition of Photinus pyralis luciferase expression exogenously transfected in mouse C3H10T1/2 cell lysate at 60 uM after 40 mins at room temperature by promega steady-glo luciferase assay. It is filed as functional, cell-free.
In series [15] the test system is C3H 10T1/2. In words: Inhibition of Photinus pyralis luciferase expression exogenously transfected in mouse C3H10T1/2 cell lysate at 20 uM after 40 mins at room temperature by promega steady-glo luciferase assay. It is filed as functional, cell-free.
For series [16], the system named is C3H 10T1/2. In words: Inhibition of Photinus pyralis and Renilla luciferase expression exogenously transfected in mouse C3H10T1/2 cell lysate at 40 uM after 40 mins at room temperature by promega steady-glo luciferase assay. Format: functional, cell-free.
Series [17] relates to C3H 10T1/2. Nature of the series: Inhibition of Photinus pyralis and Renilla luciferase expression exogenously transfected in mouse C3H10T1/2 cell lysate at 20 uM after 40 mins at room temperature by promega steady-glo luciferase assay. Format: functional, cell-free.
For series [18], the target named is T1, Zinc finger protein GLI1 (Homo sapiens). In words: Inhibition of endogenously overexpressed Gli1-mediated transcriptional activity in human Rh30 cells at 20 uM after 24 hrs by luciferase reporter gene assay. It is filed as cell-based. An outline of the steps:
(§3)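 Human Rh30 rhabdomyosarcoma cells (endogenous Gli1, no exogenous Gli1) in RPMI-1640 with 10% FBS were transfected overnight with Fugene6, GliLuc-BS (500 ng/mL) and pRL-CMV (2.5 ng/mL). Cells were replated, given compound or DMSO 18 h later, and exposed for 24 h at 37 °C, 5% CO2. Read-out was dual luciferase firefly/Renilla, triplicate, DMSO = 0%.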

Series [19] has as its system C3H 10T1/2. Nature of the series: Inhibition of Renilla luciferase expression exogenously transfected in mouse C3H10T1/2 cell lysate at 20 uM after 40 mins at room temperature by promega steady-glo luciferase assay. Format: functional, cell-free.
Series [20] deals with C3H 10T1/2. Nature of the series: Inhibition of Photinus pyralis luciferase expression exogenously transfected in mouse C3H10T1/2 cell lysate at 40 uM after 40 mins at room temperature by promega steady-glo luciferase assay. It is filed as functional, cell-free.
Series [21] concerns the target T1, Zinc finger protein GLI1 (Homo sapiens). In words: Inhibition of endogenously overexpressed Gli1-mediated transcriptional activity in human Rh30 cells at 10 uM after 24 hrs by luciferase reporter gene assay. It is filed as cell-based. An outline of the steps: as §3
For series [22] the target is unchanged. Nature of the series: Inhibition of endogenously overexpressed Gli1-mediated transcriptional activity in human Rh30 cells at 40 uM after 24 hrs by luciferase reporter gene assay. It is filed as cell-based. The gist of the method: as §3
In series [23] the test system is C3H 10T1/2. In words: Inhibition of Renilla luciferase expression exogenously transfected in mouse C3H10T1/2 cell lysate at 40 uM after 40 mins at room temperature by promega steady-glo luciferase assay. It is filed as functional, cell-free.
In series [24] the test system is C3H 10T1/2. Nature of the series: Inhibition of human Gli1 protein expression exogenously transfected in mouse C3H10T1/2 cells at 20 uM by Western blot analysis. Format: functional, cell-based. For orientation: A western blot detects proteins with antibodies after separation by electrophoresis.
In series [25] the test system is C3H 10T1/2. In words: Inhibition of human Gli1 protein expression exogenously transfected in mouse C3H10T1/2 cells at 40 uM by Western blot analysis. It is filed as functional, cell-based.
Series [26] deals with C3H 10T1/2. In words: Inhibition of Renilla luciferase expression exogenously transfected in mouse C3H10T1/2 cell lysate at 60 uM after 40 mins at room temperature by promega steady-glo luciferase assay. Format: functional, cell-free.
Series [27] has as its system C3H 10T1/2. Nature of the series: Inhibition of Photinus pyralis and Renilla luciferase expression exogenously transfected in mouse C3H10T1/2 cell lysate at 60 uM after 40 mins at room temperature by promega steady-glo luciferase assay. It is filed as functional, cell-free.
For series [28], the system named is C3H 10T1/2. Nature of the series: Selectivity ratio of IC50 for exogenously transfected human Gli2 delta-N-mediated transcriptional activity in mouse C3H10T1/2 cells to IC50 for exogenously transfected human Gli1-mediated transcriptional activity in mouse C3H10T1/2 cells. Format: cell-based. An outline of the steps:
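Ratio of IC50 values from dose-response curves of dual-luciferase Gli-reporter activity in C3H10T1/2 cells. Cells were transfected with ΔNhGli2 versus hGli1, plus GliLuc-BS and pRL-TK, and exposed to compound for 24 h at 37 °C. Triplicate data.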

Molecules are shown by their SMILES. pIC50: −log10 of the molar value. Calls of active or inactive are those of the source. The calls are words filed in the database; no cut-off is given here.

Sequence of Zinc finger protein GLI2 (P10070 whole entry, looked up): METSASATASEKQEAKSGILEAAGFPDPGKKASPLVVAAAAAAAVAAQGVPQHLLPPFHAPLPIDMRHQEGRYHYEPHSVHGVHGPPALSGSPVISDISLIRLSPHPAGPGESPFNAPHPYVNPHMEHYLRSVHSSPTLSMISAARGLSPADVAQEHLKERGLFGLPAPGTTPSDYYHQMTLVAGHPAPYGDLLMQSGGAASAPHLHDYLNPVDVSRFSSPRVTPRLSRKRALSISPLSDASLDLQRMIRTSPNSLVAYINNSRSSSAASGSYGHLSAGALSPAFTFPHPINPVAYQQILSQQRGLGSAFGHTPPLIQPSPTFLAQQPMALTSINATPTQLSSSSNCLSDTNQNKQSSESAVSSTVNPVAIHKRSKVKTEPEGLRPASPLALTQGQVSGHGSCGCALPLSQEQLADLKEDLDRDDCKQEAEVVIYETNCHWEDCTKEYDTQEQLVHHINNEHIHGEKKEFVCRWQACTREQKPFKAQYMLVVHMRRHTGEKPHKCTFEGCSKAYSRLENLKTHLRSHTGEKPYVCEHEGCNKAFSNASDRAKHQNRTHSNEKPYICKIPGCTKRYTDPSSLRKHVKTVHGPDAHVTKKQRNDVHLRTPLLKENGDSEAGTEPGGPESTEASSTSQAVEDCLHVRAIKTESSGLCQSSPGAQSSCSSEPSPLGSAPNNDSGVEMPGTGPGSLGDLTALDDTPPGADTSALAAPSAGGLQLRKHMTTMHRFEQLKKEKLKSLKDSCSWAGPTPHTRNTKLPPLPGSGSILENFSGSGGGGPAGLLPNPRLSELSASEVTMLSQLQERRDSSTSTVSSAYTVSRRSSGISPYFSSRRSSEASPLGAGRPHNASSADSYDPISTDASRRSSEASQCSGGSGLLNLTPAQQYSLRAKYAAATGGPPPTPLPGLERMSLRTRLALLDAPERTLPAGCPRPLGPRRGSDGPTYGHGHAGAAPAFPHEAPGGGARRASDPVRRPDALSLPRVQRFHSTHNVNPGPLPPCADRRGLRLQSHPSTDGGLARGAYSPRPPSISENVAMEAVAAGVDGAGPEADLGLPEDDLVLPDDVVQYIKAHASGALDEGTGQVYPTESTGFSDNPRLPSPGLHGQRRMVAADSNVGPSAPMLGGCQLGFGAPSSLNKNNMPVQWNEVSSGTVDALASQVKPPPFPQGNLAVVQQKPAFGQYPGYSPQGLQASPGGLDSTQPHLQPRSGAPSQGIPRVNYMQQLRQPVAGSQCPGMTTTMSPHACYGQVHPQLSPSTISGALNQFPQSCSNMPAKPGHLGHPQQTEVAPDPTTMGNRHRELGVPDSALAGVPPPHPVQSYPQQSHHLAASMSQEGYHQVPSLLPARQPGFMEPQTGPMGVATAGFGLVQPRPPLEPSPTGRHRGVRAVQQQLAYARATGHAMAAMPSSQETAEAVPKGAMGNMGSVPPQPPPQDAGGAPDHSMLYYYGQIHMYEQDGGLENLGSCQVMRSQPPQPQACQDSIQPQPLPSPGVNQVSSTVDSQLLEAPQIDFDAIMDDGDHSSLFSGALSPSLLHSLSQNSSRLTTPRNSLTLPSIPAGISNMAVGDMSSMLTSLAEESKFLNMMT

Regarding `O=C(Cc1c[nH]c2ccc(OCc3ccccc3)cc12)NCCc1ccc(O)cc1`, the outcome in series [1], in series [5], in [6], in series [8] and in [11] was Active. Moreover, the result in [2] and in series [9] was inactive. Besides, the inhibition result in [3] and in series [10] was “Active” each time. The Activity result in series [4] was “Non-toxic”; in series [7] it was “Toxic”.

Broadly, the pIC50 is −log10 of the IC50, conventionally taken in molar units. As to `C[C@H](C(=O)N(CCc1ccc(O)cc1)CCc1ccc(O)cc1)c1cccc(C(=O)c2ccccc2)c1`, the result in [1], in series [5], in series [6], in series [8] and in [11] was Active. Besides, the outcome in series [2] and in series [9] was inactive. In series [12], this compound had a pIC50 of 4.69. Further, the inhibition entry in series [3] and in series [10] was “Active” in each case. Moreover, in series [4], the Activity result is listed as “Non-toxic”. For the same compound, the Stability entry in series [13] is given as “Stable”.

On to `C[C@H](C(=O)NCCc1ccc(O)cc1)c1cccc(C(=O)c2ccccc2)c1`, for which the inhibition entry in series [14], in [15], in [16], in [17], in [19] and in series [20] was “inactive” throughout. For the same compound, the inhibition result in series [23], in series [24], in series [25], in series [26] and in series [27] was “inactive” throughout. The outcome in [1], in series [5], in series [6], in [8] and in series [11] was Active. Further, the outcome in [2] and in series [9] was inactive. In addition, the pIC50 in series [12] was 4.45. Also, the inhibition result in [18], in series [3], in [21], in [22] and in [10] was “Active” throughout. In addition, the Activity entry in series [4] and in series [7] was “Non-toxic” throughout. Besides, in series [13], the Stability result is “Stable”.

Regarding `CCCN(CCc1ccc(O)cc1)C(=O)[C@@H](C)c1cccc(C(=O)c2ccccc2)c1`, the inhibition result in series [14], in series [15], in [16], in series [17], in [19] and in series [20] was “inactive” throughout. Further, the inhibition result in [23], in series [24], in [25], in [26] and in series [27] was “inactive” each time. The outcome in series [1], in [5], in series [6], in [8] and in series [11] was Active. For the same compound, the outcome in series [2] and in series [9] was inactive. The compound also had a pIC50 in series [12] of 4.62. For the same compound, the inhibition result in series [18], in series [3], in series [21], in series [22] and in [10] was “Active” in each case. The Activity entry in series [4] is recorded as “Non-toxic”. In series [28], the fold change (FC) was determined as 3. Also, in series [13], the Stability entry is listed as “Stable”.

These data come from ChEMBL document CHEMBL1158464, “Structure-activity relationships and cancer-cell selective toxicity of novel inhibitors of glioma-associated oncogene homologue 1 (Gli1) mediated transcription” (J Med Chem, 2009).
